Measurements: ChEMBL document CHEMBL1142626, “Insecticidal and mutagenic evaluation of two annonaceous acetogenins” (J Nat Prod, 2000)

Assays:
Salmonella typhimurium [1] = experiment: Mutagenic activity in Salmonella Typhimurium TA98 assessed as number of revertants at 0.01 ug/plate in absence of Wistar rat S9 liver homogenate; assay type: toxicity, organism-based; details: salmonella enterica subsp. enterica serovar typhimurium
In short: (§1)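 Salmonella/microsome plate test, with or without S9 from livers of male Wistar rats (~200 g). Strain markers and spontaneous revertant counts were routinely verified. Revertants are reported as mean ± standard error of triplicate plates. Strain-specific positive controls were used, with 2-aminoanthracene for all strains when S9 was present.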

Salmonella typhimurium [2] = experiment: Bactericidal activity against Salmonella Typhimurium TA100 assessed as viability after 24 hrs in absence of Wistar rat S9 liver homogenate; assay type: functional, organism-based; details: Salmonella enterica subsp. enterica serovar Typhimurium
In short: (§2)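 Viability assay: test solution or DMSO was mixed with diluted overnight culture and phosphate buffer (no S9) in top agar with histidine/biotin. The mixture was spread on nutrient agar and incubated 24 h at 37 °C. Colonies were counted to give viable bacteria per mL; positive and negative controls included; triplicate.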

Salmonella typhimurium [3] = experiment: Mutagenic activity in Salmonella Typhimurium TA102 assessed as number of revertants at 0.01 ug/plate in presence of Wistar rat S9 liver homogenate; assay type: toxicity, organism-based, Liver S9 fraction; details: salmonella enterica subsp. enterica serovar typhimurium; in short: as §1
Salmonella typhimurium [4] = experiment: Mutagenic activity in Salmonella Typhimurium TA102 assessed as number of revertants at 10 ug/plate in presence of Wistar rat S9 liver homogenate; assay type: toxicity, organism-based, Liver S9 fraction; details: salmonella enterica subsp. enterica serovar typhimurium; in short: as §1
Myzus persicae = experiment: Antifeedant effect against Myzus persicae assessed as inhibition index at 100 ug/cm2 relative to control; assay type: functional; parameters: scale not given: the % may be the effect or the level left
In short: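 Choice settling test on apterous adult M. persicae: 20 boxes of 10 aphids per treatment. Settling inhibition %SI = [1 − (%aphids on treated/%aphids on control surface)] × 100.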

[5] = test system: Leptinotarsa decemlineata; experiment: Antifeedant effect against Leptinotarsa decemlineata assessed as feeding reduction at 100 ug/cm2 relative to control; assay type: functional; parameters: scale not given: the % may be the effect or the level left
In short: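 Choice test on leaf disks using adult L. decemlineata or newly emerged fifth-instar S. littoralis larvae. Five to 10 plates per treatment, three insects each. Uneaten leaf-disk area was measured by scanner. %FR = [1 − (treatment/control consumption)] × 100 per arena. Where FR exceeded 50%, EC50 was taken from linear regression of %FR on log dose.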

Salmonella typhimurium [6] = experiment: Mutagenic activity in Salmonella Typhimurium TA98 assessed as number of revertants at 1 ug/plate in absence of Wistar rat S9 liver homogenate; assay type: toxicity, organism-based; details: salmonella enterica subsp. enterica serovar typhimurium; in short: as §1
Salmonella typhimurium [7] = experiment: Mutagenic activity in Salmonella Typhimurium TA100 assessed as number of revertants at 50 ug/plate in absence of Wistar rat S9 liver homogenate; assay type: toxicity, organism-based; details: salmonella enterica subsp. enterica serovar typhimurium; in short: as §1
Salmonella typhimurium [8] = experiment: Mutagenic activity in Salmonella Typhimurium TA100 assessed as number of revertants at 1 ug/plate in presence of Wistar rat S9 liver homogenate; assay type: toxicity, organism-based, Liver S9 fraction; details: salmonella enterica subsp. enterica serovar typhimurium; in short: as §1
Salmonella typhimurium [9] = experiment: Mutagenic activity in Salmonella Typhimurium TA98 assessed as number of revertants at 10 ug/plate in absence of Wistar rat S9 liver homogenate; assay type: toxicity, organism-based; details: salmonella enterica subsp. enterica serovar typhimurium; in short: as §1
Salmonella typhimurium [10] = experiment: Mutagenic activity in Salmonella Typhimurium TA98 assessed as number of revertants at 50 ug/plate in absence of Wistar rat S9 liver homogenate; assay type: toxicity, organism-based; details: salmonella enterica subsp. enterica serovar typhimurium
In short: (§3)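 Salmonella/microsome plate test (Ames) in strain TA98, with genetic markers and spontaneous revertant counts verified routinely. Run with and without S9 mix, the S9 being liver postmitochondrial supernatant from male Wistar rats of about 200 g. Doses ran from 0.01 to 100 µg/plate. Revertants are the mean of triplicate plates with standard error. Positive controls were 0.5 µg 4-nitroquinoline-N-oxide without S9 and 15 µg 2-aminoanthracene with S9.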

Salmonella typhimurium [11] = experiment: Mutagenic activity in Salmonella Typhimurium TA100 assessed as number of revertants at 0.01 ug/plate in presence of Wistar rat S9 liver homogenate; assay type: toxicity, organism-based, Liver S9 fraction; details: salmonella enterica subsp. enterica serovar typhimurium; in short: as §1
Salmonella typhimurium [12] = experiment: Mutagenic activity in Salmonella Typhimurium TA102 assessed as number of revertants at 100 ug/plate in presence of Wistar rat S9 liver homogenate; assay type: toxicity, organism-based, Liver S9 fraction; details: salmonella enterica subsp. enterica serovar typhimurium; in short: as §1
Salmonella typhimurium [13] = experiment: Mutagenic activity in Salmonella Typhimurium TA98 assessed as number of revertants at 50 ug/plate in presence of Wistar rat S9 liver homogenate; assay type: toxicity, organism-based, Liver S9 fraction; details: salmonella enterica subsp. enterica serovar typhimurium; in short: as §3
Salmonella typhimurium [14] = experiment: Mutagenic activity in Salmonella Typhimurium TA100 assessed as number of revertants at 20 ug/plate in absence of Wistar rat S9 liver homogenate; assay type: toxicity, organism-based; details: salmonella enterica subsp. enterica serovar typhimurium; in short: as §1
Salmonella typhimurium [15] = experiment: Mutagenic activity in Salmonella Typhimurium TA98 assessed as number of revertants at 0.1 ug/plate in presence of Wistar rat S9 liver homogenate; assay type: toxicity, organism-based, Liver S9 fraction; details: salmonella enterica subsp. enterica serovar typhimurium; in short: as §1
Salmonella typhimurium [16] = experiment: Bactericidal activity against Salmonella Typhimurium TA98 assessed as viability after 24 hrs in absence of Wistar rat S9 liver homogenate; assay type: functional, organism-based; details: Salmonella enterica subsp. enterica serovar Typhimurium; in short: as §2
Salmonella typhimurium [17] = experiment: Mutagenic activity in Salmonella Typhimurium TA102 assessed as number of revertants at 20 ug/plate in absence of Wistar rat S9 liver homogenate; assay type: toxicity, organism-based; details: salmonella enterica subsp. enterica serovar typhimurium; in short: as §1
Salmonella typhimurium [18] = experiment: Mutagenic activity in Salmonella Typhimurium TA102 assessed as number of revertants at 20 ug/plate in presence of Wistar rat S9 liver homogenate; assay type: toxicity, organism-based, Liver S9 fraction; details: salmonella enterica subsp. enterica serovar typhimurium; in short: as §1
Salmonella typhimurium [19] = experiment: Mutagenic activity in Salmonella Typhimurium TA102 assessed as number of revertants at 1 ug/plate in absence of Wistar rat S9 liver homogenate; assay type: toxicity, organism-based; details: salmonella enterica subsp. enterica serovar typhimurium; in short: as §1
Salmonella typhimurium [20] = experiment: Mutagenic activity in Salmonella Typhimurium TA100 assessed as number of revertants at 50 ug/plate in presence of Wistar rat S9 liver homogenate; assay type: toxicity, organism-based, Liver S9 fraction; details: salmonella enterica subsp. enterica serovar typhimurium; in short: as §1
Salmonella typhimurium [21] = experiment: Mutagenic activity in Salmonella Typhimurium TA102 assessed as number of revertants at 1 ug/plate in presence of Wistar rat S9 liver homogenate; assay type: toxicity, organism-based, Liver S9 fraction; details: salmonella enterica subsp. enterica serovar typhimurium; in short: as §1
Salmonella typhimurium [22] = experiment: Mutagenic activity in Salmonella Typhimurium TA102 assessed as number of revertants at 10 ug/plate in absence of Wistar rat S9 liver homogenate; assay type: toxicity, organism-based; details: salmonella enterica subsp. enterica serovar typhimurium; in short: as §1
Salmonella typhimurium [23] = experiment: Mutagenic activity in Salmonella Typhimurium TA98 assessed as number of revertants at 1 ug/plate in presence of Wistar rat S9 liver homogenate; assay type: toxicity, organism-based, Liver S9 fraction; details: salmonella enterica subsp. enterica serovar typhimurium; in short: as §1
Salmonella typhimurium [24] = experiment: Mutagenic activity in Salmonella Typhimurium TA98 assessed as number of revertants at 10 ug/plate in presence of Wistar rat S9 liver homogenate; assay type: toxicity, organism-based, Liver S9 fraction; details: salmonella enterica subsp. enterica serovar typhimurium; in short: as §1

CCCCCCCCCCCC[C@@H](O)[C@H]1CC[C@H]([C@H](O)CCCC[C@H](O)CCCCC[C@@H](O)CC2=CC(C)OC2=O)O1 (stereo not given in full) [ANNONACIN] was tested, and the Activity (Salmonella typhimurium [1]) was 33, the Activity (Salmonella typhimurium [2]) was “Non-toxic” and the Activity (Salmonella typhimurium [3]) was 443. For the same compound, the Activity (Salmonella typhimurium [4]) was 430, the Activity (Myzus persicae) was under 40% and the Activity [5] was 93%. The Activity (Salmonella typhimurium [6]) was 32, the Activity (Salmonella typhimurium [7]) was 85 and the Activity (Salmonella typhimurium [8]) was 140. It also gave an Activity (Salmonella typhimurium [9]) of 34, an Activity (Salmonella typhimurium [10]) of 21 and an Activity (Salmonella typhimurium [11]) of 135. It also gave an Activity (Salmonella typhimurium [12]) of 437, an Activity (Salmonella typhimurium [13]) of 25 and an Activity (Salmonella typhimurium [14]) of 96. For the same compound, the Activity (Salmonella typhimurium [15]) was 21, the Activity (Salmonella typhimurium [16]) was “Non-toxic” and the Activity (Salmonella typhimurium [17]) was 204. The Activity (Salmonella typhimurium [18]) was 432, the Activity (Salmonella typhimurium [19]) was 277 and the Activity (Salmonella typhimurium [20]) was 99. For the same compound, the Activity (Salmonella typhimurium [21]) was 429, the Activity (Salmonella typhimurium [22]) was 221 and the Activity (Salmonella typhimurium [23]) was 27. It also gave an Activity (Salmonella typhimurium [24]) of 19.
